Compound activity: PubChem BioAssay, Johns Hopkins Ion Channel Center
A selection: hits, their analogues and other compounds. The true share with any hit is near 3.8%.
KCNK3 inh – human KCNK3 channel inhibition, primary screen; CHO-KCNK3 thallium flux, FluxOR fluorescence; active compounds read low; B-score at 10 µM; 340,000 compounds, 0.84% hits;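 active = B-score under library mean minus 4 SD, starting fluorescence ratio at most library mean plus 5 SD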;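 note: more negative B-score means stronger inhibition of thallium flux through KCNK3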
KCNQ1 block – blocks the human KCNQ1 potassium channel; P51787; CHO-K1 KCNQ1, FluxOR thallium flux fluorescence; active compounds read high; B-score at 10 µM; 310,000 compounds, 1.3% hits; AID 2642;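 active = compounds whose thallium flux B-score, printed positive for inhibition, exceeds three library SD while starting fluorescence stays within three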;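 note: channel opened by potassium depolarization with thallium stimulus after 20 min compound exposure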
KCNQ1 act – potentiates or activates the human KCNQ1 potassium channel; CHO-K1 KCNQ1, thallium flux FluxOR fluorescence; active compounds read high; P51787; 310,000 compounds, 0.35% hits; B-score at 10 µM; AID 2648;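 active = fluorescence ratio B-score, a plate-corrected score, at least three library SD, with initial intensity B-score within 5 SD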
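Doses: Single concentration per compound, DMSO matched to controls | Test system: KCNQ1-transfected CHO-K1 cells | Timing: 90 min dye loading and 20 min compound exposure, both at room temperature | Measured by: Kinetic FluxOR thallium fluorescence, 10-s 1-Hz baseline, 110-s post-stimulus read | Medium: Assay buffer with matched DMSO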
KCNK9 inh – human KCNK9 channel inhibition; 310,000 compounds, 1.2% hits; B-score at 10 µM; Q9NPC2; HEK293 KCNK9, FluxOR thallium flux fluorescence; active compounds read low; AID 488922;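 active = ratio B-score over 3 SD below the library mean, with starting fluorescence within 5 SD of its mean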;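 note: negative B-score means less thallium flux so channel inhibition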
Target sequence (Q9NPC2 whole entry, looked up): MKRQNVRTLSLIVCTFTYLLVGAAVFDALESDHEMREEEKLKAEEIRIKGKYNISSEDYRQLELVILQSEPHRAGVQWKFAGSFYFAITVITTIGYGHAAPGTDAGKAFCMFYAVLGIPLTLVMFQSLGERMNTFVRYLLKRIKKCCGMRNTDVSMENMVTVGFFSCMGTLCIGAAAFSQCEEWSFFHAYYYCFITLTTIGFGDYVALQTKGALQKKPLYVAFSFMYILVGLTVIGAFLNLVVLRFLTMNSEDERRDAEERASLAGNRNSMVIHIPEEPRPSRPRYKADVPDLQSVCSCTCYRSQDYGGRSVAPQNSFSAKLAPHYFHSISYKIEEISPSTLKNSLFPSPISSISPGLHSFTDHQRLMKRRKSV
Kir21 block – inhibitors of mouse Kir2.1 inward-rectifier potassium channel. HEK293-Kir2.1, FluxOR thallium flux fluorescence; active compounds read low. B-score at 10 µM. 310,000 compounds, 0.85% hits;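 active = fluorescence ratio B-score at or below minus 3 SD of library scores, with starting-brightness B-score within 2 SD, cut at about -4.2 in these data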;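 note: channel flux triggered by added potassium and thallium sulfate stimulus; B-score of peak minus minimum fluorescence over baseline after thallium stimulus; more negative B-score means stronger Kir2.1 block with less thallium influx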
hERG rescue – shields human hERG channel from block by proarrhythmic agents. Q12809. CHO-hERG, FluxOR thallium flux, dofetilide IC70 present. activation (rescue from dofetilide block), less the hit threshold, % at 10 µM. 310,000 compounds, 0.51% hits;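 active = activation above the mean of controls blocked by dofetilide plus 5 SD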;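 note: thallium influx through hERG after potassium depolarization seen as dye fluorescence rise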
Each line names hits and unclear results; the compound was inactive in the other large screens.

CCOc1ccc(C(Nc2cccnc2)c2cc(Cl)c3cccnc3c2O)cc1 (stereo not drawn)	KCNQ1 block 8
CSc1nc2sc3c(c2c(=S)[nH]1)CC(C)(C)OC3	KCNQ1 act 82, hERG rescue 56
CC(C)n1ncc2c(C(=O)Nc3cccc(S(=O)(=O)N(C)C)c3)cc(C3CC3)nc21	none (no result: KCNQ1 block, KCNQ1 act, KCNK9 inh, Kir21 block, hERG rescue)
CCCCCSc1nnc2c(n1)OC(c1cccn1C)N(C(C)=O)c1ccccc1-2 (stereo not drawn)	KCNK9 inh -9.7
Cc1ccc2nc(C3CCN(S(=O)(=O)c4ccc5ccccc5c4)CC3)[nH]c2c1	KCNQ1 act 8
CC(=O)C1=C(C)Nc2ncnn2C1c1ccccc1F (stereo not drawn)	none
Cc1cc(-c2cc(-c3ccccc3)on2)nc(NCC2CC2)n1	none
COc1ccc(N(CC(=O)NCCSCc2ccc(Cl)cc2)S(C)(=O)=O)cc1Cl	none
CCn1c(SCc2ccc(C(=O)OC)o2)nc2sc3c(c2c1=O)CCCC3	KCNK9 inh -7.86
Cc1ccc(N(Cc2ccccc2)C(=O)c2cccc(S(=O)(=O)N3CC(C)OC(C)C3)c2)cc1 (stereo not drawn)	none
CC(C)C(OC(=O)c1ccccc1)c1nccc2ccccc12 (stereo not drawn)	none
Cc1cc(C)c(NS(=O)(=O)c2ccc3c(c2)NC(=O)CCS3)c(C)c1	none
COc1ccc(CC(NC(C)=O)C(=O)NC2CCN(S(=O)(=O)c3ccc(NC(C)=O)cc3)CC2)c(OC)c1 (stereo not drawn)	none
CC(C)CN(CCNC(=O)CN1C(=O)COc2ccc(S(=O)(=O)N3CCC(C)CC3)cc21)CC(C)C	none
C=CCSc1nnc(NC(=O)CCN2C(=O)C3CC=CCC3C2=O)s1 (stereo not drawn)	none (no result: KCNQ1 block, KCNQ1 act, KCNK9 inh, Kir21 block, hERG rescue)
CCCN(CC(=O)Nc1cc(Cl)ccc1Cl)C(=O)/C=C/c1cc(OC)ccc1OC	KCNK3 inh -8.7 (no result: KCNQ1 block, KCNQ1 act, KCNK9 inh, Kir21 block, hERG rescue)
CCOC(=O)Cn1c(=N)n(CCOc2ccc(Br)cc2)c2ccccc21	Kir21 block -6.4
Cc1cccc(Sc2nc(-c3ccccc3)ccc2C#N)c1	KCNK9 inh -6.6
CCCCCCn1c(-c2cccs2)n[nH]c1=S	hERG rescue 7.9
CC(=O)NC(CC(=O)OCC(=O)N1CCN(S(=O)(=O)c2ccc(Cl)cc2)CC1)c1ccccc1 (stereo not drawn)	none
Cc1cc(C(=O)NCc2cc(F)cc3c2OCOC3)nn1C	none
O=[N+]([O-])c1cccc(/C=C/c2nc3ccc([N+](=O)[O-])cc3[nH]2)c1	KCNQ1 block 9
CCC1(c2ccc(Cl)cc2)NC(=O)N(Cc2ccc(C(=O)OC)cc2)C1=O (stereo not drawn)	none
Cc1ccc(C(=O)NCCN2C3=NC[C@@H](Cc4ccccc4)N3C[C@H]2Cc2ccc(O)cc2)cc1Br	Kir21 block -6.76
O=c1cc(-c2ccccc2)cc(-c2ccccc2)n1O	KCNQ1 act 23, hERG rescue 18
Cc1ccc(-c2cc(C(=O)Nc3cc(C)ccc3O)no2)cc1	KCNK9 inh -7.8
CCCCc1nc2ccccc2c(C(=O)O)c1C	none
COc1cc(OC)nc(Oc2cccc(Cl)c2C)n1	none
COC(=O)/C(=C\c1cc(OC)c(OC)c(OC)c1)c1nc2ccccc2[nH]1	none
Cc1ccccc1OCCC(=O)N(CC(C)C)c1c(N)n(Cc2ccccc2)c(=O)[nH]c1=O	none (no result: KCNQ1 block, KCNQ1 act, KCNK9 inh, Kir21 block, hERG rescue)
Cc1onc(-c2ccccc2Cl)c1C(=O)N1CCCCCC1	none
CC(C)(CNS(=O)(=O)c1cccs1)N1CCOCC1	none (no result: KCNQ1 block, KCNQ1 act, KCNK9 inh, Kir21 block, hERG rescue)
O=C(NCc1ccco1)c1ccc(S(=O)(=O)N2CCCc3ccccc32)cc1	KCNK9 inh -6.9
OCC1(CCOc2ccccc2)CCN(Cc2cc(Cl)ccc2O)CC1	Kir21 block -4.63
CC(C)COCC(CN(Cc1ccccc1)c1ccccc1)N1CCCC1 (stereo not drawn)	Kir21 block -6.3
Cc1cc(C)c(OCC(=O)Nc2cccc(NC(=O)c3ccco3)c2)c(Br)c1	KCNK9 inh -7.9
O=C(NCc1ccc(F)cc1)c1ccc(N2CCc3ccccc32)c([N+](=O)[O-])c1	Kir21 block -5.39
CC1(c2nnc(-c3ccc(F)cc3)o2)CC(c2c(Cl)cccc2Cl)=NO1 (stereo not drawn)	none
S=C(NCCc1ccccc1)N1CCn2cccc2C1c1cccnc1 (stereo not drawn)	KCNQ1 act 15
Clc1ccc(/C=C/c2nc3ccccc3[nH]2)cc1	none
CN(Cc1ccccc1)C(=O)c1ccc(NC(=O)Cc2cccc(NC(=O)C3CCCN(C(=O)C4CCCCC4)C3)c2)cc1 (stereo not drawn)	none (no result: KCNQ1 block, KCNQ1 act, KCNK9 inh, Kir21 block, hERG rescue)
CC(C)(C)OC(=O)NCCCC[C@H](NC(=O)c1nc[nH]c1C(=O)N1CCc2ccccc2C1)C(=O)OC(C)(C)C	none
O=C1CC(c2ccco2)CC(O)=C1C=Nc1cc(Cl)ccc1O (stereo not drawn)	KCNQ1 block 6
Cc1ccc(C(C)C)c(OCC(O)CN2CCc3ccccc3C2)c1 (stereo not drawn)	KCNQ1 block 6, Kir21 block -9.13
CCN1C(=O)/C(=C\c2ccco2)C(C(=O)OC)=C1C	none
COc1ccc(-c2oc(NC(=O)CCl)c(C#N)c2-c2ccc(OC)cc2)cc1	none
COc1ccccc1NCCC(=O)OCC(=O)NC1CCCCCC1	Kir21 block -7.7
CCOC(=O)Cn1c(=NC(=O)CSC(C)=O)sc2cc(OC)ccc21	KCNK9 inh -8.1
COc1ccc(C(=O)C2CCCN(C(=O)/C=C/c3cnc[nH]3)C2)c(C)c1 (stereo not drawn)	none
CN(C(=O)C(Cl)Cl)c1ccc(OC(=O)c2ccco2)cc1	Kir21 block -4.69
C/C(=N\NC(=O)CSCc1ccccc1Cl)c1cc(O)ccc1O	hERG rescue 4.7
COc1ccc(/C=N\N2CCN(Cc3ccccc3Cl)CC2)cc1	none
FC(F)c1nnc2c(Cl)cc(C(F)(F)F)cn12	hERG rescue 6.4
COc1ccc(S(=O)(=O)N2CCN(C(=O)c3ccc([N+](=O)[O-])o3)CC2)cc1	none
COc1cc(NC(=S)NCCC(c2ccccc2)c2ccccc2)c(OC)cc1Cl	none
O=C(O)C(Cc1c[nH]c2ccccc12)N1CCS(=O)(=O)CC1 (stereo not drawn)	none
Oc1nc(Nc2cccc(Cl)c2)sc1/C=C1\C=Nc2ccccc21	none
CCNc1nc(SCC(=O)OC)nc(N(C)C)n1	none
O=P(Cc1cc(Br)cc(Br)c1OCCO)(c1ccccc1)c1ccccc1	KCNK9 inh -6.75
COc1ccc(C(=O)Nn2c(SCC(=O)c3ccc(Cl)cc3)nc3ccccc3c2=O)cc1	KCNK9 inh -7.05
CN(CC(=O)NCc1cccc(F)c1)C(=O)c1ccco1	hERG rescue 6.5
CCN1C(=O)[C@H]2[C@@H](c3ccc(-c4ccc(C(C)=O)cc4)cc3)N3CCCC[C@@]3(C(=O)OC)[C@H]2C1=O	none
CCCN(CCC)S(=O)(=O)c1ccc(C(=O)OCCN2C(=O)c3cccc4c(N5CCOCC5)ccc(c34)C2=O)cc1	KCNQ1 block 10
CC(C)[C@H](NC(=O)OC(C)(C)C)c1nnc(SCC(=O)Nc2ccc(Br)cc2)o1	KCNQ1 block 6
CCOC(=O)Cc1csc(NC(=S)NC(=O)c2ccc([N+](=O)[O-])cc2)n1	none
O=C(O)CN1C(=O)Nc2ccc(Br)cc2C1c1ccccc1 (stereo not drawn)	none
N=c1oc2cc(O)ccc2cc1C(=O)Nc1ccc(Br)cc1	KCNQ1 block 8
